This note sets out measurements from ChEMBL document CHEMBL1123757, “Selective thromboxane synthetase inhibitors and antihypertensive agents. New derivatives of 4-hydrazino-5H-pyridazino[4,5-b]indole, 4-hydrazinopyridazino[4,5-a]indole, and related compounds” (J Med Chem, 1987).

As a reminder, the inhibition in vivo is how much of the control response was suppressed. A lower inhibition in vivo goes with little suppression. As usually defined, the inhibition is the drop in the measured response relative to a control, in per cent. What is called Inhibition is the percentage by which the read-out fell short of the control. Read a high Inhibition as strong suppression.

Assay [1] relates to Cavia porcellus. The experiment in a line: Ex vivo inhibition of platelet aggregation induced by ADP-II at 100 mg/kg. The assay is classed as functional. The method, boiled down: (§1)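 Fasted male or female guinea pigs (250–300 g, five per group) dosed orally in normal saline or saline with 0.2% (carboxymethyl)cellulose/1.0% Tween 80; controls given vehicle. Under ether, cardiac blood collected into 3.8% citrate. PRP adjusted to […] and aggregation induced by ADP (second wave) or AA, read by absorbance aggregometry. PGE2 and TXB2 measured by RIA.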

For assay [2], the species on record is Homo sapiens. In words: In vitro inhibition of platelet aggregation induced by ADP-II (PRP incubated for 5 minutes at 37 degree C) at 10e-6 M. The assay is classed as functional. The method, boiled down: (§2)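 Human venous blood anticoagulated with 3.8% sodium citrate (1:9). PRP from centrifugation at 800 rpm for 10 min at room temperature. Count adjusted with PPP to […]. Compound in saline with 10% ethylene glycol is added to PRP and incubated at 37 °C before the agonist. Agonists: ADP 2×10^-5 M, AA 0.6 mM, PGH2 2.8 μM, adrenaline 0.6 μM. Born absorbance aggregometry; n = 5.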

The species named for assay [3] is Homo sapiens. In words: In vitro inhibition of platelet aggregation induced by PGH-2 (PRP incubated for 60 minutes at 37 degree C) at 10e-5 M. The assay is classed as functional. The settings on record: 1 h. The method, boiled down:
as §2

In assay [4] the test system is Cavia porcellus. The experiment in a line: Effect on thromboxane synthetase activity on ex vivo platelet aggregation induced by TXB2 at 100 mg/kg expressed as percent increase. The assay is classed as functional. The method, boiled down: as §1
Assay [5] is filed under the species Homo sapiens. In words: In vitro inhibition of platelet aggregation induced by DD (PRP incubated for 5 minutes at 37 degree C) at 10e-5 M. The assay is classed as functional. The method, boiled down:
as §2

The species entered for assay [6] is Homo sapiens. In words: Inhibition of platelet aggregation induced by AA (PRP incubated for 60 minutes at 37 degree C) at 10e-5 M. The assay is classed as functional. The settings on record: 1 h. The method, boiled down: as §2
Assay [7] is filed under the species Homo sapiens. The experiment in a line: In vitro inhibition of platelet aggregation induced by ADP-II (PRP incubated for 60 minutes at 37 degree C) at 10e-5 M. The assay is classed as functional. The conditions noted are these: 1 h. The method, boiled down:
as §2

For assay [8], the system named is Rattus norvegicus. In words: Antihypertensive activity in spontaneously hypertensive rats (SHR) measured by percentage fall in arterial pressure (AP) at 50 mg/kg administered intraperitoneally at 5 h. The settings on record: route intraperitoneal. The assay is classed as functional, Artery. The essentials:
(§3)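 Unanesthetized Okamoto-strain SHR, male and female, 8 weeks old, 300–350 g, systolic pressure ≥190 mmHg, heart rate 400–650 beats/min; five animals per dose. Given ip at 2.5 mL/kg, dissolved or suspended in normal saline or saline with 0.2% (carboxymethyl)cellulose and 1.0% Tween 80. Tail AP and CR recorded by mechanical transduction at set times; reported as percentage fall from control.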

In assay [9] the test system is Rattus norvegicus. In words: Antihypertensive activity in spontaneously hypertensive rats (SHR) measured by percentage fall in cardiac rhythm (CR) at 50 mg/kg administered intraperitoneally at 24 h. The assay is classed as functional, Heart. The settings on record: route intraperitoneal. The essentials:
(§4)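 Conscious SHR (Okamoto strain), 8 weeks old, male and female, 300–350 g, systolic BP ≥190 mmHg, CR 400–650 beats/min. Given ip or po at 2.5 mL/kg in normal saline or saline with 0.2% (carboxymethyl)cellulose and 1.0% Tween 80. Tail AP and CR recorded by mechanical transduction at 1, 3, 5 and 24 h, five animals per dose. Effect expressed as % fall versus control.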

In assay [10] the test system is Rattus norvegicus. In words: Antihypertensive activity in spontaneously hypertensive rats (SHR) measured by percentage fall in cardiac rhythm (CR) at 50 mg/kg administered intraperitoneally at 5 h. The assay is classed as functional, Heart. The conditions noted are these: route intraperitoneal. The method, boiled down:
as §4

Assay [11] deals with Cavia porcellus. In words: Effect on thromboxane synthetase activity on ex vivo platelet aggregation induced by PGE-2 at 100 mg/kg expressed as percent increase. The assay is classed as functional. The method, boiled down:
as §1

For assay [12], the species on record is Homo sapiens. The experiment in a line: In vitro inhibition of platelet aggregation induced by ADP-II (PRP incubated for 5 minutes at 37 degree C) at 10e-5 M. The assay is classed as functional. The method, boiled down:
as §2

For assay [13], the system named is Rattus norvegicus. The experiment in a line: Antihypertensive activity in spontaneously hypertensive rats (SHR) measured by percentage fall in cardiac rhythm (CR) at 50 mg/kg administered intraperitoneally at 3 h. The settings on record: route intraperitoneal. The assay is classed as functional, Heart. The essentials: as §4
Assay [14] deals with Rattus norvegicus. The experiment in a line: Antihypertensive activity in spontaneously hypertensive rats (SHR) measured by percentage fall in arterial pressure (AP) at 50 mg/kg administered intraperitoneally at 24 h. The assay is classed as functional, Artery. The settings on record: route intraperitoneal. The essentials: as §3
Assay [15] can be described thus: Effect on thromboxane synthetase activity on in vitro platelet aggregation induced by AA at 10e -5 M expressed as percent increase in PGE-2. The assay is classed as functional, Homo sapiens. The essentials:
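Human citrated PRP adjusted to 200 000 […], compound at 10^-5 M final in saline/10% ethylene glycol, incubated at 37 °C. Aggregation induced with arachidonic acid 0.6 mM and read by Born absorbance aggregometry. PGE2 and TXB2 in the aggregated samples measured by radioimmunoassay. n = 5.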

The species named for assay [16] is Homo sapiens. The experiment in a line: In vitro inhibition of platelet aggregation induced by AA (PRP incubated for 60 minutes at 37 degree C) at 5e-6 M;No significance. The assay is classed as functional. The method, boiled down:
as §2

Assay [17] deals with Cavia porcellus. In words: Ex vivo inhibition of platelet aggregation induced by AA at 100 mg/kg. The assay is classed as functional. The essentials:
as §1

For assay [18], the system named is Rattus norvegicus. The experiment in a line: Antihypertensive activity in spontaneously hypertensive rats (SHR) measured by percentage fall in arterial pressure (AP) at 50 mg/kg administered intraperitoneally at 3 h. The assay is classed as functional, Artery. The conditions noted are these: route intraperitoneal. The method, boiled down:
as §3

The target in assay [19] is T1, Thromboxane-A synthase (Homo sapiens) (UniProt P24557).
T1 sequence (whole entry): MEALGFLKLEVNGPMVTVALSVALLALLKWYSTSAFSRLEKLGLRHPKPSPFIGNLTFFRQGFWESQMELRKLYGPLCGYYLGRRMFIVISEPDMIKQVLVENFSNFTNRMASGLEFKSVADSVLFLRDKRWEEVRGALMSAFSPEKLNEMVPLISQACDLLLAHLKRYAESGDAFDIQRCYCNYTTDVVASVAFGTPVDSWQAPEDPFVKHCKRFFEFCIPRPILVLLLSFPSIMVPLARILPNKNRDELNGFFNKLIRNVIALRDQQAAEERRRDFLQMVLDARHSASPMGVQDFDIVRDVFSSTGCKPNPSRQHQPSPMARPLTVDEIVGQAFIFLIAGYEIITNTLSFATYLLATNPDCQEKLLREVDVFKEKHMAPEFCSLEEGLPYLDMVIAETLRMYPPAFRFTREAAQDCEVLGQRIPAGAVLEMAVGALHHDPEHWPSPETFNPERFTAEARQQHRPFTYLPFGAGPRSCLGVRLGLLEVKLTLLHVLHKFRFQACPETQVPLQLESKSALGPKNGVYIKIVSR
In words: Effect on thromboxane synthetase activity on in vitro platelet aggregation induced by AA at 10e -5 M expressed as percent inhibition of TXB2.

For assay [20], the species on record is Homo sapiens. The experiment in a line: In vitro inhibition of platelet aggregation induced by ADP-II (PRP incubated for 60 minutes at 37 degree C) at 5e-6 M. The assay is classed as functional. The method, boiled down:
as §2

As for `Oc1[nH]ncc2c3cc(OCc4ccccc4)ccc3nc1-2`, the figures for the inhibition in vivo at 100 mg/kg in the assay with Cavia porcellus [1], with Cavia porcellus [4] and in the assay with Cavia porcellus [17] were 100%, 50% and 100%, respectively. Moreover, testing at 1 µM in the assay listed under Homo sapiens [2] gave an inhibition of 40%. Further, the inhibition at 10 µM in the assay listed under Homo sapiens [3] turned out to be 100%; in the assay filed under Homo sapiens [5] it was 100%; in the assay listed under Homo sapiens [6], 100%; in the assay listed under Homo sapiens [7], 100%; in the assay listed under Homo sapiens [12], 60%. The “Decrease in AP” value amounted to 13% in the assay with Rattus norvegicus [8], 7% in the assay on Rattus norvegicus [14] and 12% in the assay on Rattus norvegicus [18]. Further, the “Decrease in CR” value in the assay on Rattus norvegicus [9] was found to be 9%; in the assay on Rattus norvegicus [10], 15%; in the assay on Rattus norvegicus [13] it was 10%. For the same compound, the figures for the Increase (with Cavia porcellus [11]; in [15]) were 30% and 270%, respectively. The inhibition entry in the assay filed under Homo sapiens [16] was “No significant values”. The compound also gave an Inhibition % in [19] of 50%. The compound further showed an Inhibition in the assay listed under Homo sapiens [20] of 80%.
